# Experimental data pooled from the literature.
# Lines come from different studies, so protocols differ.
# CYP2B6: Cytochrome P450 2B6 (CYP2B6, Homo sapiens, UniProt P20813)
Compound,tested on,test,test system,setting,measurement,value
Cc1cc(S(=O)(=O)N[C@]2(C)C[C@@H](N3CCN(CC4CCN(c5ccc6c(c5F)n(C)c(=O)n6C5CCC(=O)NC5=O)CC4)CC3)C2)ccc1Nc1ncc(C(F)(F)F)c(N2CCC[C@](C)(O)C2)n1 (some centres unmarked),,,"rat, plasma","intravenous, 2 mg/kg",clearance,62 mL/min/kg
OCc1ccc(-c2nn(Cc3ccccc3)c3ccccc23)o1,CYP2B6,"enzyme activity, inhibitor","human, liver microsomes",,IC50,5.1 µM
CC(C)[C@@H]1NC(=O)[C@@H](CCCNC(=N)N)NC(=O)[C@H](C)NC(=O)[C@@H](CCCN)NC(=O)[C@H](Cc2ccccc2)NC(=O)[C@@H](Cc2ccccc2)NC1=O,,haemolysis,human,100 µM,haemolysis,< 10%
CC(C)n1ncc2c(C(=O)NCC3(C)CNC3)cc(C3CC3)nc21,HeLa,"cell growth or viability, neutral red",,0.11 µM,viability,99.9%
Cc1cc(S(=O)(=O)NC2CC(N3CCN(CC4CCN(c5ccc(NC6CCC(=O)NC6=O)cc5C)CC4)CC3)C2)ccc1Nc1ncc(C(F)(F)F)c(N2CCC[C@](C)(O)C2)n1 (some centres unmarked),,,"rat, plasma","intravenous, 2 mg/kg",clearance,26 mL/min/kg
C[C@H]1Oc2cc(cnc2N)-c2c(nn(C)c2C#N)CN(C)C(=O)c2ccc(F)cc21,,,"male Sprague-Dawley rat, plasma","oral, 5 mg/kg, single dose",CL/F,50 mL/min/kg
CC(C)[C@@H]1NC(=O)[C@@H](CCCCN)NC(=O)[C@H]([C@@H](C)O)NC(=O)[C@@H](CCCN)NC(=O)[C@H](Cc2ccccc2)NC(=O)[C@@H](Cc2ccccc2)NC1=O,,haemolysis,human,100 µM,haemolysis,< 10%
CNS(=O)(=O)c1ccc(Nc2ncc(C(F)(F)F)c(N3CCC(C)(O)CC3)n2)c(C)c1,,,"rat, plasma","intravenous, 2 mg/kg",clearance,52 mL/min/kg
CSc1ccccc1C(=O)NCCn1cc(C(=O)NCc2cccc(C)n2)c(=O)c2cc3c(cc21)OCO3,CYP2B6,"enzyme activity, inhibitor","human, liver microsomes","20 min, without NADPH, with preincubation",IC50,> 100 µM
c1ccc(COc2ccc(Nc3ccc4ncc(OCC5CCNCC5)nc4c3)cc2)cc1,HeLa,"cell growth or viability, XTT",,7 days,EC50,> 30 µM
Cc1cc(S(=O)(=O)N[C@H]2CC[C@H](CN3CCN(c4ccc(C5CCC(=O)NC5=O)c(Cl)c4)CC3)CC2)ccc1Nc1ncc(C(F)(F)F)c(N2CCC[C@](C)(O)C2)n1 (some centres unmarked),,,"rat, plasma","intravenous, 2 mg/kg",clearance,15 mL/min/kg
CSc1ccccc1C(=O)NCCn1cc(C(=O)NCc2cccc(C)n2)c(=O)c2cc3c(cc21)OC(F)(F)O3,CYP2B6,"enzyme activity, inhibitor","human, liver microsomes","20 min, without NADPH, with preincubation",IC50,> 100 µM
c1ccc(Oc2ccc(Nc3ccc4ncc(OCC5CCNCC5)nc4c3)cc2)cc1,HeLa,"cell growth or viability, XTT",,7 days,EC50,20.9 µM
CCCCCCCCCCCCCCCCCC(=O)O,HeLa,"cell growth or viability, MTT",,48 h,CC50,90.6 µg/mL
